We go through two compounds from ChEMBL document CHEMBL1955778, “Design and synthesis of novel 7-aminoquinazoline derivatives: antitumor and anticonvulsant activities” (Bioorg Med Chem Lett, 2012).

What is called TD50 is the dose at which the toxic effect under study appears in half of the subjects. Broadly, the LD50 is the dose expected to kill half of the subjects tested. A word on the ED50: it is the dose that gives a 50% effect, or the effect in half of the subjects.

Structures are written as SMILES.

The nature of series [1]: Therapeutic index, ratio of LD50 for mouse to ED50 for pentylenetetrazol-induced seizure in mouse. The following applies: in vivo, read-out: Ratio LD50/ED50. The class given is organism-based. An outline of the steps:
(§1)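 In mice, LD50 is the dose causing 50% mortality. ED50 is the dose protecting 50% of mice against pentylenetetrazole-induced seizures. Therapeutic index = LD50/ED50.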

Series [2] in a line: Neurotoxicity in ip dosed mouse assessed as impaired motor coordination administered 30 mins prior to test by chimney test. It is filed as toxicity, organism-based. Conditions: in vivo. An outline of the steps:
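Mice, Chimney test. TD50 is the dose that produces minimal neurological toxicity (impaired motor coordination) in 50% of animals, estimated from testing at several doses.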

Series [3] has as its system Mus musculus. Kind of series: Anticonvulsant activity in mouse assessed as protection against strychnine-induced seizure at 1.4 mmol/kg, ip administered 30 min prior to strychnine-challenge measured after 60 mins relative to control. It is filed as functional.
The nature of series [4]: Toxicity in ip dose mouse assessed as mortality. It is filed as organism-based. Conditions: in vivo. An outline of the steps: as §1
Series [5] deals with Mus musculus. Briefly: Anticonvulsant activity in ip dosed mouse assessed as protection against pentylenetetrazol-induced seizure administered 30 min prior to pentylenetetrazol-challenge measured after 60 mins. It is filed as functional. The procedure, abridged:
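Mice received several doses for quantification. ED50 taken as the dose protecting 50% of mice against pentylenetetrazol-induced seizures.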

In series [6] the test system is Mus musculus. Kind of series: Anticonvulsant activity in mouse assessed as protection against pentylenetetrazol-induced seizure at 1.4 mmol/kg, ip administered 30 min prior to pentylenetetrazol-challenge measured after 60 mins relative to control. The class given is functional.
Series [7] relates to Mus musculus. Kind of series: Anticonvulsant activity in mouse assessed as protection against maximal electroshock-induced seizure at 1.4 mmol/kg, ip administered 30 min prior to maximal electroshock-challenge measured after 60 mins relative to control. It is filed as functional. For orientation: Protection in the maximal electroshock model is a classic sign of anticonvulsant action.

Series [8] has as its system Mus musculus. Briefly: Anticonvulsant activity in mouse assessed as protection against picrotoxin-induced seizure at 1.4 mmol/kg, ip administered 30 min prior to picrotoxin-challenge measured after 60 mins relative to control. It is filed as functional.
The species named for series [9] is Mus musculus. Briefly: Protective index, ratio of TD50 for mouse to ED50 for pentylenetetrazol-induced seizure in mouse. The class given is functional. The procedure, abridged:
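Mice. Index is TD50/ED50. TD50 is the dose causing minimal neurological toxicity in 50% of mice in the Chimney test. ED50 is the dose protecting 50% of mice against pentylenetetrazole-induced seizures. Both are estimated from testing at several doses.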

In series [10] the test system is Mus musculus. Briefly: Anticonvulsant activity in mouse assessed as protection against picrotoxin-induced seizure at 1.5 mmol/kg, ip administered 30 min prior to picrotoxin-challenge measured after 60 mins relative to control. The class given is functional.
In series [11] the test system is Mus musculus. Kind of series: Anticonvulsant activity in mouse assessed as protection against maximal electroshock-induced seizure at 1.5 mmol/kg, ip administered 30 min prior to maximal electroshock-challenge measured after 60 mins relative to control. It is filed as functional.
In series [12] the test system is Mus musculus. Kind of series: Anticonvulsant activity in mouse assessed as protection against strychnine-induced seizure at 1.5 mmol/kg, ip administered 30 min prior to strychnine-challenge measured after 60 mins relative to control. The class given is functional.
Series [13] concerns Mus musculus. Briefly: Anticonvulsant activity in mouse assessed as protection against pentylenetetrazol-induced seizure at 1.5 mmol/kg, ip administered 30 min prior to pentylenetetrazol-challenge measured after 60 mins relative to control. It is filed as functional.

Consider `Cc1ccccc1-n1c(C)nc2ccccc2c1=O` [METHAQUALONE], for which, in [1], the selectivity ratio was determined as 1.4. Moreover, the TD50 at 0.5 h in series [2] was 1600 µmol/kg. Moreover, the Activity in [3] worked out at 0%; in series [6], 100%; in series [7] it was 100%; in series [8], 50%. The LD50 in series [4] came to 2000 µmol/kg. Also, in series [5], the ED50 was found to be 1400 µmol/kg. In addition, the “Ratio TD50/ED50” value in series [9] is given as 1.14.
Take `CCCC(CCC)C(=O)[O-].[Na+]` [VALPROATE SODIUM]: the Activity in [10], in series [11], in series [12] and in series [13] was 100% in each case. Also, in [2], the TD50 at 0.5 h was 2700 µmol/kg. Besides, the 50% lethal dose (LD50) in series [4] worked out at 3000 µmol/kg. Also, in series [5], the ED50 is 1500 µmol/kg.
